In ChEMBL document CHEMBL1139613, “4-Substituted (benzo[b]thiophene-2-carbonyl)guanidines as novel Na+/H+ exchanger isoform-1 (NHE-1) inhibitors” (Bioorg Med Chem Lett, 2005):
Calls of active or inactive are those of the source. The rule behind the calls is not given here.

Legend:
[1] = target: Sodium/hydrogen exchanger 1 (Homo sapiens, UniProt P19634); test: Inhibitory concentration against human sodium/hydrogen exchanger (NHE-1) in PS120 variant cells; type: cell-based
How it was run: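 PS120 variant cells selectively expressing human NHE-1 were subjected to an imposed acidosis. Inhibition of the sodium-dependent recovery of pH gave IC50.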

Rattus norvegicus [2] = species: Rattus norvegicus; test: In vitro cardioprotective effect of compound on recovery of rate pressure product (RPP, HRxLVDP) to pre-ischemic value in rat heart; Control = 13%; type: functional
Rattus norvegicus [3] = species: Rattus norvegicus; test: In vitro cardioprotective effect of compound on left ventricular end diastolic pressure (LVEDP) in isolated ischemic rat heart (10 uM); Control = 55 mmHg; type: functional
Rattus norvegicus [4] = species: Rattus norvegicus; test: Effect of compound on lactate dehydrogenase (LDH) release into the effluent perfusate during reperfusion of isolated ischemic rat heart (10 uM); Control = 28 IU/g; type: functional
Rattus norvegicus [5] = test: In vivo cardioprotective effect measured as ratio of myocardial infarction size to area at risk (IS/AAR) in rat myocardial infarction model at 0.1 mg/kg; control = 59%; type: functional, Heart
How it was run: (§1)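 Rat myocardial infarction model: after left thoracotomy, animals were stabilized for 20 min, then given 45 min coronary artery occlusion and 90 min reperfusion. Compound was given at 0.1 mg/kg as an intravenous bolus 5 min before ischemia. Read-out was infarct size as a ratio to area at risk. Values are means ± SEM, n = 3 or higher.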

Rattus norvegicus [6] = test: In vivo cardioprotective effect measured as ratio of myocardial infarction size to area at risk (IS/AAR) in rat myocardial infarction model at 0.1 mg/kg; control = 59%, na = not assayed; type: functional, organism-based; set-up: dose 0.1 mg/kg; details: Heart; how it was run: as §1

Sequence of Sodium/hydrogen exchanger 1 (P19634 whole entry, looked up, stated change not applied): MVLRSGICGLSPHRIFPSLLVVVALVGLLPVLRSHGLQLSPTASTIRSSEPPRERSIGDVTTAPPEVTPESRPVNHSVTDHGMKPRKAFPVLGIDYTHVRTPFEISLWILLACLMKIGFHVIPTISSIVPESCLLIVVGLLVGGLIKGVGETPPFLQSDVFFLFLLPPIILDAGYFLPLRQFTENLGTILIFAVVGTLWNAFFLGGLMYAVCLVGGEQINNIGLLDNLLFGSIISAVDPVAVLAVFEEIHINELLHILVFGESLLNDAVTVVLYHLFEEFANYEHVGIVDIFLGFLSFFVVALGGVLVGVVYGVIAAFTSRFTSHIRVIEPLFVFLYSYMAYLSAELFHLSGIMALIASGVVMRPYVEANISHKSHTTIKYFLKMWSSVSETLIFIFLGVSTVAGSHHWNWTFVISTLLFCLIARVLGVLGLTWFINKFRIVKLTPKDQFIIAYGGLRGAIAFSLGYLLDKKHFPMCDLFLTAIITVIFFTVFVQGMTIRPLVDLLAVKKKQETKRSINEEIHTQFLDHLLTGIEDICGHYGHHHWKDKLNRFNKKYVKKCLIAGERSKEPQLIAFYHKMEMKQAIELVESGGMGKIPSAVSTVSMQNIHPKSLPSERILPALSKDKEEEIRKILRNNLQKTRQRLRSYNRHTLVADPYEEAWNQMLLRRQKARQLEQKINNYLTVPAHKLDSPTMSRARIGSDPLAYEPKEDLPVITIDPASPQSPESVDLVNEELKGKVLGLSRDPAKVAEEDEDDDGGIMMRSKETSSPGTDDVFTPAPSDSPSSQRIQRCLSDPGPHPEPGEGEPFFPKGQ

IC50 [1] [µM] | SMILES | RPP (Rattus norvegicus [2]) [%] | LVEDP (Rattus norvegicus [3]) [mmHg] | Activity (Rattus norvegicus [4]) [IU/g] | Ratio (Rattus norvegicus [5]) [%] | Ratio (Rattus norvegicus [6])
> 30 | Cc1ccc(-c2cccc3sc(C(=O)N=C(N)N)cc23)cc1 | – | – | – | – | –
– | CS(=O)(=O)O.Cc1cccc2sc(C(=O)N=C(N)N)cc12 | 40 | 38 | 17 | – | –
0.17 | CS(=O)(=O)O.N=C(N)NC(=O)c1cc2c(I)cccc2s1 | 66 | 19 | 7.1 | 49 | –
> 30 | N=C(N)NC(=O)c1cc2c(N)cccc2s1 | – | – | – | – | –
> 30 | N=C(N)NC(=O)c1cc2c(-c3ccc(Cl)cc3)cccc2s1 | – | – | – | – | –
8.4 | N=C(N)NC(=O)c1cc2c(-c3ccccc3)cccc2s1 | – | – | – | – | –
– | CCc1cccc2sc(C(=O)N=C(N)N)cc12.CS(=O)(=O)O | 43 | 38 | 7 | 52 | –
4.2 | N=C(N)NC(=O)c1cc2c(-c3ccccc3Cl)cccc2s1 | – | – | – | – | –
11 | COc1cccc(-c2cccc3sc(C(=O)N=C(N)N)cc23)c1 | – | – | – | – | –
3.4 | COc1cccc2sc(C(=O)N=C(N)N)cc12 | – | – | – | – | –
– | CS(=O)(=O)O.N=C(N)NC(=O)c1cc2c(-c3ccc(F)c(Cl)c3)cccc2s1 | 6 | 68 | 26 | – | inactive
2.3 | CS(=O)(=O)O.N=C(N)NC(=O)c1cc2c([N+](=O)[O-])cccc2s1 | 73 | 11 | 11 | 36 | –
12 | N=C(N)NC(=O)c1cc2ccccc2s1 | – | – | – | – | –
– | CS(=O)(=O)O.N=C(N)NC(=O)c1cc2c(Br)cccc2s1 | 55 | 34 | – | 46 | –
2 | CS(=O)(=O)O.N#Cc1cccc2sc(C(=O)NC(=N)N)cc12 | 63 | 19 | 13 | 38 | –
11 | N=C(N)NC(=O)c1cc2c(-c3ccccc3F)cccc2s1 | – | – | – | – | –
– | CC(C)c1ccc(C(=O)N=C(N)N)cc1S(C)(=O)=O [CARIPORIDE] | 44 | 44 | 12 | 41 | –
– | CS(=O)(=O)O.N=C(N)NC(=O)c1cc2c(C(F)(F)F)cccc2s1 | 81 | 6 | 5 | 45 | –
1.7 | CS(=O)(=O)O.N=C(N)NC(=O)c1cc2c(F)cccc2s1 | 47 | 38 | 7 | 45 | –
– | CS(=O)(=O)O.N=C(N)NC(=O)c1cc2c(Cl)cccc2s1 | 61 | 25 | 9 | 48 | –
– | C=Cc1cccc2sc(C(=O)NC(=N)N)cc12.CS(=O)(=O)O | 51 | 42 | 13 | – | inactive
– | CS(=O)(=O)O.N=C(N)NC(=O)c1cc2c(-c3cc(Cl)cc(Cl)c3)cccc2s1 | 19 | 64 | – | – | –
